We go through 97 molecules from ChEMBL document CHEMBL4513216, “Probing the Open Global Health Chemical Diversity Library for Multistage-Active Starting Points for Next-Generation Antimalarials” (ACS Infect Dis, 2020).

SMILES strings stand for the structures.

The data set in a line: Toxicity liver stage against HepG2, at 10uM. Format: cell-based. Further details: test concentration 10 uM, cell line HepG2-A16-CD81EGFP. Particulars: human, HepG2-A16-CD81EGFP cells; read-out: INHIBITION
The essentials:
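Uninfected HepG2-A16-CD81EGFP cells, 3 × 10^3 per well, 1536-well, plated on prespotted compound at 10 μM final, parasite-free screening media added to match infected plates; puromycin 10 μM positive, DMSO 0.5% negative; run in parallel with 48 h PbLuc assay at 37 °C, 5% CO2; viability by CellTiter-Glo luminescence, normalized to controls.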
As to `Cc1c(C)n2c(SCC(=O)N3CCCC3)nnc2[nH]c1=O`, the cytotoxicity at 10 µM stood at 2.4%.
Turning to `CN1C[C@@H](NC(=O)CC(C)(C)C)C[C@H]1c1nc(-c2cnccn2)no1`, the cytotoxicity at 10 µM came to 3.08%.
For `CN(Cc1ccccc1)C(=O)Cn1nc(N2CCSCC2)ccc1=O`, the cytotoxicity at 10 µM was 0.585%.
In the case of `COCCNC(=O)C1CC(=O)N(c2n[nH]c3cccc(F)c23)C1` (configuration not stated), the cytotoxicity at 10 µM is 3.23%.
`O=C(O)c1ccc(N2CCC(Cc3ccccc3)CC2)nn1`: the cytotoxicity at 10 µM is -6.14%.
`CC(=O)NCC(Cc1cccc(F)c1)n1cccc1` (configuration not stated): the cytotoxicity at 10 µM is -5.36%.
Turning to `Cn1nnn(-c2ccc(NS(=O)(=O)c3ccc(F)c(Cl)c3)cc2)c1=O`, the cytotoxicity at 10 µM was -4.57%.
Regarding `O=C(c1nnn(-c2ccc(F)cc2)n1)N1CCC(O)CC1`, the cytotoxicity at 10 µM turned out to be 5.86%.
Regarding `O=C(c1nnn(-c2ccc(Cl)cc2)n1)N(CCO)Cc1ccccc1`, the cytotoxicity at 10 µM was -1.9%.
Consider `Nc1cccnc1N1CCC(C(F)(F)F)CC1`, for which the cytotoxicity at 10 µM was 8.19%.
Consider `Cc1nc(N2CCCC2)nc2c1CCN(C(=O)N1CCCC1)CC2`, for which the cytotoxicity at 10 µM was determined as 1.82%.
For `COc1cccc(N2CC3(CCN(c4cnccn4)C3)CC2=O)c1` (configuration not stated), the cytotoxicity at 10 µM turned out to be 0.0227%.
`CN(C)C(=O)c1ccn(-c2ccc3ccccn23)n1`: the cytotoxicity at 10 µM was determined as 6.98%.
With `C1CC(CN2C[C@@H]3C[C@@H](c4nnc(C5CC5)o4)O[C@@H]3C2)C1`, the cytotoxicity at 10 µM is 14.9%.
Turning to `O=C(c1cccs1)N1CCN(CC2CC2)c2ncccc2C1`, the cytotoxicity at 10 µM was 0.835%.
Turning to `CCOc1cccc(CNc2ccccc2Cl)c1O`, the cytotoxicity at 10 µM is -2.52%.
For the molecule `Cn1cccc1CNC(=O)CCCc1nnc2ccccn12`, the cytotoxicity at 10 µM is -5.77%.
Consider `O=C(NCCc1ccccc1)C1CCCN(c2ccc3nncn3n2)C1` (configuration not stated), for which the cytotoxicity at 10 µM came out at 25.9%.
On to `O=C(O)c1cc2c(nc1O)CC(c1cccc(Cl)c1)CC2=O` (configuration not stated), for which the cytotoxicity at 10 µM is 9.56%.
For `COc1cccc2c1ccn2CCC(=O)N1CCCC(C(=O)O)C1` (configuration not stated), the cytotoxicity at 10 µM came to 2.11%.
Then `CNc1nc2c(s1)C(c1cccc(F)c1F)CC(=O)N2` (configuration not stated), with -2.15%; and `CCc1nnc(SCc2nonc2C)n1C`, with -1.04%; and `CC(C)n1cc(N2CC(C(=O)N3CCC(C(N)=O)CC3)CC2=O)cn1` (configuration not stated), with -4.51%.
Then `Cc1nc(C(=O)N2CCOC(Cc3ccc(F)cc3)C2)co1` (configuration not stated), with -1.39%; and `Fc1ccccc1CN1CCC(c2noc(-c3ccccn3)n2)CC1`, with -1.39%; and `Nc1nccnc1C1CN(Cc2ccc(OCC(=O)O)cc2)CCO1` (configuration not stated), with -2.11%.
As for `CCc1nccn1-c1cncc(C2CCN(C(=O)COC)CC2)n1`, the cytotoxicity at 10 µM is -37.3%.
For the molecule `O=C(O)C1(Cc2cccc(-c3ccc(F)cc3)c2)CCOCC1`, the cytotoxicity at 10 µM was -24.1%.
Consider `O=c1c(Cc2ccccc2)c(O)ccn1Cc1cccs1`, for which the cytotoxicity at 10 µM amounted to 10.2%.
Consider `O=C(COC1CCCCC1)Nc1ccn(Cc2cccnc2)n1`, for which the cytotoxicity at 10 µM was found to be 5.17%.
As to `CCN(CC(=O)Nc1cc(C(C)(C)C)no1)Cc1ccc(Cl)s1`, the cytotoxicity at 10 µM came to 6.13%.
Regarding `CC(C)N1C(=O)CN(CCCO)CC1(C)C`, the cytotoxicity at 10 µM is 2.04%.
Regarding `Clc1cncc(N2CCN(Cc3ccon3)CC2)n1`, the cytotoxicity at 10 µM was determined as 6.94%.
For the molecule `CN(CCOCC1CC1)C(=O)Nc1ccc(C#N)c(Cl)c1`, the cytotoxicity at 10 µM was -11.1%.
Regarding `CCc1ccc(C(=O)N2CCCCC2CNS(C)(=O)=O)o1` (configuration not stated), the cytotoxicity at 10 µM is -0.95%.
Then `CN(CC(N)=O)Cc1c(Cl)ccc2cccnc12`, with 4.53%; and `COc1ccc(Cl)cc1CCNC(=O)NCc1ccncc1`, with 2.53%; and `Cc1cc(C[S+]([O-])Cc2ccccc2C)no1` (configuration not stated), with 9.13%.
On to `Cc1nnc(-c2ccc(C(=O)Nc3ccnc(N(C)C)n3)cc2)o1`, for which the cytotoxicity at 10 µM was -1.01%.
With `CCC(C)(NCC(=O)OC)c1nccs1` (configuration not stated), the cytotoxicity at 10 µM is -12.7%.
Regarding `Cc1cc(NC(=O)[C@H]2CCCCN2C(=O)OC(C)(C)C)no1`, the cytotoxicity at 10 µM is -1.48%.
Regarding `Cc1cc(C)c2c(OCC(=O)NCC(O)C(F)(F)F)nn(C)c2n1` (configuration not stated), the cytotoxicity at 10 µM is 1.3%.
Then `COc1cccc2[nH]cc(CCNC(=O)N3CCC[C@H]3CO)c12`, with -12.6%.
For the molecule `COc1ccccc1CCNC(=O)NC(C)COCC(F)(F)F` (configuration not stated), the cytotoxicity at 10 µM turned out to be 8.91%.
For `CCOc1cccnc1C(=O)N1CC=C(c2ccc(O)cc2)CC1`, the cytotoxicity at 10 µM is -1.66%.
As to `Cc1cccc(-c2c[nH]c(C3CCCN3C(=O)Cn3cc(C)cn3)n2)c1` (configuration not stated), the cytotoxicity at 10 µM was 4.56%.
Turning to `CCCc1nccn1CCn1cnc2ccsc2c1=O`, the cytotoxicity at 10 µM was determined as 0.0394%.
Then `CNS(=O)(=O)c1csc(C(=O)NCc2sccc2C)c1`, with 4.63%.
For `O=C(Nc1ccccc1OC(F)(F)F)C1CCS(=O)(=O)C1` (configuration not stated), the cytotoxicity at 10 µM is 10.8%.
As for `COCC1CN(C(=O)Nc2cc(C(F)(F)F)ccc2F)CCO1` (configuration not stated), the cytotoxicity at 10 µM came out at 4.24%.
As to `COc1cc(F)c(S(=O)(=O)N2CCN(C)Cc3ccccc32)cc1OC`, the cytotoxicity at 10 µM worked out at 3.84%.
Take `Cc1ccc(C(CNCC2CC2)N2CCOCC2)s1` (configuration not stated): the cytotoxicity at 10 µM was -13.7%.
As to `c1ccc(OCCN2CCCC(c3noc(C4CC4)n3)C2)cc1` (configuration not stated), the cytotoxicity at 10 µM amounted to 2.58%.
On to `N#Cc1ccnc(N2CCN(Cc3cccc(F)c3)CC2)c1`, for which the cytotoxicity at 10 µM is 0.795%.
Then `CCOc1cccc(C(C)NC(=O)N2CCC(C(N)=O)CC2)c1` (configuration not stated), with -2.95%; and `COc1ccc(NC(=O)NC(C)(C)c2noc(C)n2)cc1`, with -3.42%.
On to `CN(Cc1cnn(C)c1)C(=O)NC1CCS(=O)(=O)C1` (configuration not stated), for which the cytotoxicity at 10 µM was -14.4%.
Regarding `CCN1CCNC(=O)C12CCN(C(=O)Cc1ccsc1)CC2`, the cytotoxicity at 10 µM is -3.31%.
As to `O=C(c1ccc2ccccc2c1)C1CCCN(C(=O)Cn2cnnn2)C1` (configuration not stated), the cytotoxicity at 10 µM is 1.54%.
`Cn1ccnc1-c1cn(CCCc2nnc(N)s2)nn1`: the cytotoxicity at 10 µM is 10%.
With `O=C1CCC2(CCN(Cc3cscn3)CC2)CN1CC1CCCO1` (configuration not stated), the cytotoxicity at 10 µM is -5.5%.
As for `Cc1cc(C)c(C(=O)NC(CN2CCCC2)c2ccccc2)c(=O)[nH]1` (configuration not stated), the cytotoxicity at 10 µM was -2.57%.
For `CC(=O)N1CCCC(C(=O)NCCc2csc(-c3ccncc3)n2)C1` (configuration not stated) the value was 5.12%; for `CCCn1cnnc1CNC(=O)CC1C(=O)NCCN1CC=C(C)C` (configuration not stated), 6.64%; for `Fc1ccc(C2(c3noc(CCN4CCCCO4)n3)CCOC2)cc1` (configuration not stated), -1.54%.
Then `CCCc1nc(C)cc(N2CCC3(CCC(=O)N(C4CC4)C3)CC2)n1`, with -5.31%; and `Cc1cc(-c2cccc(-c3ccn(CCCO)n3)c2)nc(N(C)C)n1`, with -5.42%; and `Cc1nncn1CCN1C(=O)CC2(CCCC2)CC1=O`, with -0.745%.
Then `O[C@H]1CN(c2nc(-c3ccccc3)no2)C[C@@H]1N1CCOCC1`, with -20.8%; and `O=C(NCc1cc(O)ncn1)C1CCOc2ccccc2C1` (configuration not stated), with -6.01%.
In the case of `CC(=O)N1CCC(c2cc(C(F)(F)F)n3ccnc3n2)CC1`, the cytotoxicity at 10 µM came out at 1.56%.
In the case of `O=C1CN(c2ccc(CNC(=O)NCc3ccoc3)cc2)CCN1`, the cytotoxicity at 10 µM was -1.28%.
Then `Cc1cnn(C2CCCN(C(=O)c3ccc(NC4CC4)nc3)C2)c1` (configuration not stated), with -19.6%.
Consider `CC(C(=O)NCCCN1CCOCC1)n1cncn1` (configuration not stated), for which the cytotoxicity at 10 µM came out at 1.4%.
In the case of `COc1ccc(NC(=O)CCn2nc(-c3cccs3)oc2=O)cc1OC`, the cytotoxicity at 10 µM is -9.37%.
Regarding `CCCNC(=O)CN1CCC(NC(=O)c2cc(CC)ccc2O)CC1`, the cytotoxicity at 10 µM was 1.93%.
Turning to `Cc1ccoc1C(=O)NCc1ccnc(OCC(F)(F)F)c1`, the cytotoxicity at 10 µM was -7.8%.
For `CCN(CC)C(=O)Cn1ccc2cc(NC(=O)NC3CC3)ccc21`, the cytotoxicity at 10 µM was -9.01%.
As to `CCc1n[nH]c(C2CN(C(=O)CCn3ccccc3=O)CCO2)n1` (configuration not stated), the cytotoxicity at 10 µM is 0.00528%.
In the case of `CN(C)c1ccc(CNC(=O)NCCc2ccccn2)cn1`, the cytotoxicity at 10 µM is -4.66%.
For the molecule `Cc1nc(CN2CCCN(C(=O)C3(C#N)CCCCC3)CC2)cs1`, the cytotoxicity at 10 µM is -9.98%.
For `Cc1csc(N2CCN(C(=O)CCn3cncn3)CC2)n1` the value was -5.97%; for `CN(Cc1cnn(C)c1)C(=O)NCc1nnc2n1CCC2`, -4.1%; for `CC(NC(=O)N(C)Cc1ccc(Cl)s1)c1ccccn1` (configuration not stated), 0.313%.
With `O=C(c1cccn2ccnc12)N1CCCN(c2cccnn2)CC1`, the cytotoxicity at 10 µM stood at 1.68%.
On to `O=C(NC1CC1)[C@H]1CN(Cc2ccc3c(c2)OCO3)C[C@H]2OCC[C@@H]12`, for which the cytotoxicity at 10 µM was found to be 3.56%.
Regarding `C[C@H]1C(=O)NC[C@H]2CN(CCc3ccccc3)C[C@H]21`, the cytotoxicity at 10 µM amounted to 2.64%.
With `O=S(=O)(C1CC1)N1CCO[C@@H]2CN(Cc3cccs3)C[C@@H]2C1`, the cytotoxicity at 10 µM was -154%.
For `O=C1COC2(CCN(c3ccccn3)CC2)CN1` the value was 9.52%; for `CS(=O)(=O)N1CC[C@]2(C[C@H](Oc3ccccn3)CO2)C1`, -116%; for `Cc1noc([C@@H]2C[C@@H]3CCN(CC4CCOCC4)C[C@H]3O2)n1`, -130%.
Regarding `c1ccc(CO[C@@H]2C[C@H]3CN(c4ncccn4)CCN3C2)cc1`, the cytotoxicity at 10 µM amounted to 0.472%.
For `CCc1cnc(N2CC[C@@H]3CN(CCC(C)C)S(=O)(=O)[C@@H]3CC2)nc1` the value was 2.38%.
As to `Fc1cnc(N2CCCn3c(nnc3Cn3cccc3)C2)nc1`, the cytotoxicity at 10 µM is -134%.
For `CCN(C)S(=O)(=O)N1C[C@H]2CC[C@@H](C1)N(Cc1cscn1)C2=O` the value was 11%; for `O=c1c2c[nH]c(N3CCCCC3)nc-2cn1-c1ccc2c(c1)OCO2`, 15%; for `O=C(c1c[nH]c(=O)c(Cl)c1)N1C[C@H]2CC[C@@H](C1)N(Cc1ccccc1)C2`, -14.5%.
